Reference: ChEMBL document CHEMBL2062375, “Discovery of an orally efficacious inhibitor of anaplastic lymphoma kinase” (J Med Chem, 2012)
Calls of active or inactive are those of the source. The rule behind the calls is not given here.

Key:
[1] = Tmax in Sprague-Dawley rat at 10 mg/kg, po; format: ADME, organism-based; parameters: dose 10 mg/kg, route oral; conditions: in vivo
How it was run: (§1)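 PK: overnight-fasted animals. Rat oral gavage 5 mL/kg in 40% HPβCD, serial tail-vein blood over 6 h. Dog oral gavage 1 mL/kg, monkey nasogastric 2 mL/kg, femoral-vein blood over 24 h. Plasma protein-precipitated with acetonitrile, LCMS/MS with internal standard; noncompartmental analysis, individual animals n = 3, mean ± SEM.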

[2] = AUC in SCID mouse at 10 mg/kg, po; format: ADME, organism-based; parameters: dose 10 mg/kg, route oral; conditions: plasma
How it was run: (§2)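 Mouse PK. IV via the lateral tail vein in 3% DMSO/30% Solutol/67% PBS, or oral gavage in 100% PEG400, 100 μL dose volume, after an overnight fast. Trunk blood was taken from three mice per time point over 6 h. Plasma was acetonitrile-precipitated and analysed by LC-MS/MS. Parameters were derived noncompartmentally.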

[3] = molecular target: Serine/threonine-protein kinase Chk2 (Homo sapiens, UniProt O96017); assay: Inhibition of human CHK2
Serine/threonine-protein kinase Chk2, sequence (O96017 whole entry): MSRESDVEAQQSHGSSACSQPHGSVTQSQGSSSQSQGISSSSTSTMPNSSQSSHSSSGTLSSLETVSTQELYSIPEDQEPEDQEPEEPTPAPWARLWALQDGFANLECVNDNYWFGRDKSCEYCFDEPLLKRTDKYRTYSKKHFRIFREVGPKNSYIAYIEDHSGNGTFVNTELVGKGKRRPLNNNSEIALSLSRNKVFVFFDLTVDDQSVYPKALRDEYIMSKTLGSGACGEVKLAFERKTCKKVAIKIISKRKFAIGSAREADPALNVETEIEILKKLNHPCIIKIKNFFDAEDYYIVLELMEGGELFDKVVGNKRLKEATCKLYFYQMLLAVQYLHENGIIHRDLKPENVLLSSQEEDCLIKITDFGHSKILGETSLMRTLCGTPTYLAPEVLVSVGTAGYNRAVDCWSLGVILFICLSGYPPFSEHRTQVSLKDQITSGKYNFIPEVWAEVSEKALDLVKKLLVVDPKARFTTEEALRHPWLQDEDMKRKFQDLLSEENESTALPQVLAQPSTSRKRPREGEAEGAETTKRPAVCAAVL
How it was run: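 Commercial activity-assay panel of 259 kinases. Each kinase was first screened at 1 μM, and those inhibited by ≥90% went on to full IC50 determination.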

[4] = Plasma concentration in SCID mouse xenografted with human KARPAS299 cells expressing NPM-ALK at 30 mg/kg, po after 6 hrs by LC-MS/MS analysis; format: ADME, organism-based, KARPAS-299; parameters: dose 30 mg/kg, route oral
How it was run: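 Pharmacodynamic study: SCID mice bearing subcutaneous Karpas-299 xenografts given single 30 mg/kg oral dose; plasma drug levels measured by LCMS/MS, reported as mean ± SEM.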

[5] = Cmax in rat at 10 mg/kg, po; format: ADME, organism-based; parameters: dose 10 mg/kg, route oral; conditions: in vivo
How it was run: (§3)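 Rat oral dose escalation at 10, 30, 55 and 100 mg/kg. Gavage at 5 mL/kg in 40% HPβCD after an overnight fast. Serial tail-vein blood was drawn into heparinized tubes. Plasma was protein-precipitated with acetonitrile and assayed by LC-MS/MS. Cmax and AUC0–12 were derived noncompartmentally; n = 2 at 10 mg/kg.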

[6] = molecular target: T1, Tyrosine-protein kinase Fes/Fps (Homo sapiens, UniProt P07332); conditions: 1 uM
T1 sequence (P07332 whole entry): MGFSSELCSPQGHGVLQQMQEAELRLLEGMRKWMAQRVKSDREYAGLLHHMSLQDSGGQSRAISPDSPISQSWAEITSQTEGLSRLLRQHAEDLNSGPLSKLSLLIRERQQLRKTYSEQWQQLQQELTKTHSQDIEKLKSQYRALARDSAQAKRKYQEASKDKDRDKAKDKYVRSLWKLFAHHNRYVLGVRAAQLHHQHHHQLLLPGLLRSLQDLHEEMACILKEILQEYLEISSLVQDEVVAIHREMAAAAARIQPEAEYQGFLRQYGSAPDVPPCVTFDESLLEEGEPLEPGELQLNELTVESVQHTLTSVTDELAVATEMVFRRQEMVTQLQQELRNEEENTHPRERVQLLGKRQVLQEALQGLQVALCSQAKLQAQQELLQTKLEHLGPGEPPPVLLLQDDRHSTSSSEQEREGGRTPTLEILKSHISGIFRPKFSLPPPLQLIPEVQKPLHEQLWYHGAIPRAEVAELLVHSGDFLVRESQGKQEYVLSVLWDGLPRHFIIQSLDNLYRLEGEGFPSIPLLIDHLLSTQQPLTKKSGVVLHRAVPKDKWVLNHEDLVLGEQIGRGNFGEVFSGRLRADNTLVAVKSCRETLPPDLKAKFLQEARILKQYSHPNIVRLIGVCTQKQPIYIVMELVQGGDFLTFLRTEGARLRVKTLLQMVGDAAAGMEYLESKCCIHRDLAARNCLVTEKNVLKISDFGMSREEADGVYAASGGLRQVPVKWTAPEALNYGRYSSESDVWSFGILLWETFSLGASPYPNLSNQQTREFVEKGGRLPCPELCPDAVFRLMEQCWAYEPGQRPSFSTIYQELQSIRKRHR

[7] = Tmax in CD-1 mouse at 10 mg/kg, po; format: ADME, organism-based; parameters: dose 10 mg/kg, route oral; conditions: in vivo
How it was run: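 Mouse oral PK: overnight fast, gavage of 100 μL in 100% PEG400; trunk blood from three mice per time point over 6 h; plasma acetonitrile-precipitated and analysed by LCMS/MS, noncompartmental parameters.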

[8] = Cmax in CD-1 mouse at 10 mg/kg, po; format: ADME, organism-based; parameters: dose 10 mg/kg, route oral; conditions: in vivo; how it was run: as §2
[9] = tested on: KARPAS-299; assay: Antitumor activity against human KARPAS299 cells expressing NPM-ALK xenografted in SCID mouse assessed as tumor regression at 30 mg/kg, po bid for 12 days; format: functional, organism-based; parameters: dose 30 mg/kg
How it was run: (§4)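 Female SCID/beige mice, 6–8 weeks old, implanted sc in the left flank with exponentially growing Karpas-299 cells. At about 600 mm³ tumours, mice were randomized (8–10/group) and given PEG400 vehicle or compound orally b.i.d., 100 μL, for 12 days. Tumour volume (0.5236LW(L+W)/2) and body weight were recorded every 2–3 days; Mann–Whitney test. Plasma and tumour levels were measured by LC-MS/MS 2 h after the final dose, mean ± SEM.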

[10] = AUC (0 to 12 hrs) in rat 100 mg/kg, po; format: ADME, organism-based; parameters: time < 12 hr, dose 100 mg/kg, route oral; conditions: plasma; how it was run: as §3
[11] = AUC (0 to 12 hrs) in rat 10 mg/kg, po; format: ADME, organism-based; parameters: time < 12 hr, dose 10 mg/kg, route oral; conditions: plasma; how it was run: as §3
[12] = Half life in Sprague-Dawley rat at 10 mg/kg, po; format: ADME, organism-based; parameters: dose 10 mg/kg, route oral; conditions: in vivo
How it was run: (§5)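 Rat PK. IV via the lateral tail vein, 1 mL/kg in 3% DMSO/30% Solutol/67% PBS, or oral gavage at 5 mL/kg in 40% HPβCD, after an overnight fast. Serial tail-vein blood was taken into heparin over 6 h. Plasma was acetonitrile-precipitated and analysed by LC-MS/MS. Parameters were noncompartmental, n = 3, mean ± SEM.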

[13] = molecular target: T1, Tyrosine-protein kinase Fes/Fps; assay: Inhibition of human Fes
How it was run: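 Millipore KinaseProfiler activity assays on a 259-kinase panel; kinases inhibited by ≥90% at 1 μM then taken to full IC50 determination.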

[14] = Tmax in Beagle dog at 10 mg/kg, po; format: ADME, organism-based, Canis lupus familiaris; parameters: dose 10 mg/kg, route oral; conditions: in vivo; how it was run: as §1
[15] = molecular target: Receptor-type tyrosine-protein kinase FLT3 (Homo sapiens) (UniProt P36888); conditions: 1 uM
Receptor-type tyrosine-protein kinase FLT3 (Homo sapiens), sequence (P36888 whole entry): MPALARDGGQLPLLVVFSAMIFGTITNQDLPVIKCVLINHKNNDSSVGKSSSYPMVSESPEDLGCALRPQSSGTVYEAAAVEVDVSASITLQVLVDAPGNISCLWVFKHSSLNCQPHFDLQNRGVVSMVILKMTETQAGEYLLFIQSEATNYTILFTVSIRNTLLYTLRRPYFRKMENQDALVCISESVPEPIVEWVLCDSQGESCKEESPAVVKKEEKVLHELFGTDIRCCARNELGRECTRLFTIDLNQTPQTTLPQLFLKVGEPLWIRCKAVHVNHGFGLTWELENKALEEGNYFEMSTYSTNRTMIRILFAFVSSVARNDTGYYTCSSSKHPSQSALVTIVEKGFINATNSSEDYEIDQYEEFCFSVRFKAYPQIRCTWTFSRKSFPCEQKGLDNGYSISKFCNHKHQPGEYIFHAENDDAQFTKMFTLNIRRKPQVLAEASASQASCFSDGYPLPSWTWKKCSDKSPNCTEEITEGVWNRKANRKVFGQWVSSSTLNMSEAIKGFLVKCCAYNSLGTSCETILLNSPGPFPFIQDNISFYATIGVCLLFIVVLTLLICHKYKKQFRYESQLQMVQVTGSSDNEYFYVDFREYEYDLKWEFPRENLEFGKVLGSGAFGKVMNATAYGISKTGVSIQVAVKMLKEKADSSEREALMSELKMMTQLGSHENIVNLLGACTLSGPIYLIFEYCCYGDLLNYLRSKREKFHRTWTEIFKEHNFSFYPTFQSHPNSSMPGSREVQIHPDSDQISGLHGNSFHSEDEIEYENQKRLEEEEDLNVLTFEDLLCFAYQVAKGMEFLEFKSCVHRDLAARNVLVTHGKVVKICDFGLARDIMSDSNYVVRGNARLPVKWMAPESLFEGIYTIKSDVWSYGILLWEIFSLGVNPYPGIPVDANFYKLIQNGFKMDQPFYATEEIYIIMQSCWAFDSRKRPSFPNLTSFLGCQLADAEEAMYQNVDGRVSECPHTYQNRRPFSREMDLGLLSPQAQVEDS

[16] = AUC in CD-1 mouse at 10 mg/kg, po; format: ADME, organism-based; parameters: dose 10 mg/kg, route oral; conditions: plasma; how it was run: as §2
[17] = tested on: KARPAS-299; assay: Antitumor activity against human KARPAS299 cells expressing NPM-ALK xenografted in SCID mouse assessed as tumor regression administered as po bid for 12 days; format: functional, organism-based; how it was run: as §4
[18] = molecular target: Mitogen-activated protein kinase 8 (Homo sapiens, UniProt P45983); conditions: 1 uM
Mitogen-activated protein kinase 8, sequence (P45983 whole entry): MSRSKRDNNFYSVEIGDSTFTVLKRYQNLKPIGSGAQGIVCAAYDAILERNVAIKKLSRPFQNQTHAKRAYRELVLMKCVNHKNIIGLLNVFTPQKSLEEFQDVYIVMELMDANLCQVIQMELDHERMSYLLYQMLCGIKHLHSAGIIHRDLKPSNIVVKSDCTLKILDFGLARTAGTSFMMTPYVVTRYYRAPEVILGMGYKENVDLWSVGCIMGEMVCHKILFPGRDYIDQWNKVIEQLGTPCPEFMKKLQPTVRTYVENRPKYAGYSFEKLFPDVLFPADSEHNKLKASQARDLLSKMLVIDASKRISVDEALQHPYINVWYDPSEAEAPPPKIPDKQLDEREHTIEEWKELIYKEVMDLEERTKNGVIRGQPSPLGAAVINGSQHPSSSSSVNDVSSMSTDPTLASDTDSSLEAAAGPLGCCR

[19] = Drug level in SCID mouse tumor xenografted with human KARPAS299 cells expressing NPM-ALK at 30 mg/kg, po after 6 hrs by LC-MS/MS analysis; format: ADME, organism-based, Neoplasm, KARPAS-299; parameters: dose 30 mg/kg, route oral; conditions: read-out: Drug uptake
[20] = AUC in Sprague-Dawley rat at 10 mg/kg, po; format: ADME, organism-based; parameters: dose 10 mg/kg, route oral; conditions: plasma; how it was run: as §5
[21] = Half life in Sprague-Dawley rat at 1 mg/kg, iv; format: ADME, organism-based; parameters: dose 1 mg/kg, route intravenous; conditions: in vivo; how it was run: as §5
[22] = Volume of distribution in cynomolgus monkey at 1 mg/kg, iv; format: ADME, organism-based, Macaca fascicularis; parameters: dose 1 mg/kg, route intravenous; conditions: in vivo
How it was run: (§6)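 IV PK: rats via lateral tail vein (1 mL/kg; 3% DMSO/30% Solutol/67% PBS), serial tail-vein blood over 6 h. Dogs and monkeys via saphenous vein (0.5 mL/kg in 40% HPβCD), femoral-vein blood over 24 h. Acetonitrile protein precipitation, LCMS/MS; noncompartmental parameters from individual animals, n = 3, mean ± SEM.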

[23] = Cmax in rat at 100 mg/kg, po; format: ADME, organism-based; parameters: dose 100 mg/kg, route oral; conditions: in vivo; how it was run: as §3
[24] = Cmax in cynomolgus monkey at 10 mg/kg, po; format: ADME, organism-based, Macaca fascicularis; parameters: dose 10 mg/kg, route oral; conditions: in vivo
How it was run: (§7)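 Dog and monkey PK. IV 0.5 mL/kg in 40% HPβCD via the saphenous vein. Oral dosing was 1 mL/kg by gavage in dogs and 2 mL/kg by nasogastric tube in monkeys, after an overnight fast. Serial femoral-vein blood was taken into heparin over 24 h. Plasma was acetonitrile-precipitated and analysed by LC-MS/MS. Parameters were noncompartmental, n = 3, mean ± SEM.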

[25] = Plasma clearance in CD-1 mouse at 1 mg/kg, iv; format: ADME, organism-based; parameters: dose 1 mg/kg, route intravenous
How it was run: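 Mouse IV PK: lateral tail vein dosing, 100 μL in 3% DMSO/30% Solutol/67% PBS; trunk blood from three mice per time point over 6 h. Plasma precipitated with acetonitrile, drug quantified by LCMS/MS against internal standard; noncompartmental analysis.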

[26] = Cmax in Beagle dog at 10 mg/kg, po; format: ADME, organism-based, Canis lupus familiaris; parameters: dose 10 mg/kg, route oral; conditions: in vivo; how it was run: as §7
[27] = molecular target: Ribosomal protein S6 kinase alpha-3 (Homo sapiens, UniProt P51812); conditions: 1 uM
Ribosomal protein S6 kinase alpha-3, sequence (P51812 whole entry): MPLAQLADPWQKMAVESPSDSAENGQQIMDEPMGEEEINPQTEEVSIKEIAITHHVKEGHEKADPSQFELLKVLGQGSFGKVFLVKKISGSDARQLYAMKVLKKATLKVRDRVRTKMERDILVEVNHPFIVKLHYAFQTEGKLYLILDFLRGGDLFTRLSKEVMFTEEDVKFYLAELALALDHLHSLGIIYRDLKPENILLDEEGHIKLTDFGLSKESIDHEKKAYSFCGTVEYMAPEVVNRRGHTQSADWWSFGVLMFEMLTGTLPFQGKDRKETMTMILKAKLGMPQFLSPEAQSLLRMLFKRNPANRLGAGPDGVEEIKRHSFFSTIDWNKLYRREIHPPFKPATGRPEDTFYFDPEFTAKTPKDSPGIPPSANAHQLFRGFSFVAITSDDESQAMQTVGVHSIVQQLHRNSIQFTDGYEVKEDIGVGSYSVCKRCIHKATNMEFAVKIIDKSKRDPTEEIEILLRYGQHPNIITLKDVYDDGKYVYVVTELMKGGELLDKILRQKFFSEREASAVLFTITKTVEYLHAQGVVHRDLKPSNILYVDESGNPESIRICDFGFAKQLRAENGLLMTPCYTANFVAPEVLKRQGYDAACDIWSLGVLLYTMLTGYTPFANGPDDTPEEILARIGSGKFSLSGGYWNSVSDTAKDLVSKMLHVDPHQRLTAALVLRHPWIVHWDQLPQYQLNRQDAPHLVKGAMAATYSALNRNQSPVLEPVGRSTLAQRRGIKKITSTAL

[28] = molecular target: Tyrosine-protein kinase Fer (Homo sapiens, UniProt P16591); conditions: 1 uM
[29] = Plasma clearance in Beagle dog at 1 mg/kg, iv; format: ADME, organism-based, Canis lupus familiaris; parameters: dose 1 mg/kg, route intravenous; how it was run: as §6
[30] = molecular target: Mitogen-activated protein kinase kinase kinase kinase 2 (Homo sapiens) (UniProt Q12851); conditions: 1 uM
Mitogen-activated protein kinase kinase kinase kinase 2 (Homo sapiens), sequence (Q12851 whole entry): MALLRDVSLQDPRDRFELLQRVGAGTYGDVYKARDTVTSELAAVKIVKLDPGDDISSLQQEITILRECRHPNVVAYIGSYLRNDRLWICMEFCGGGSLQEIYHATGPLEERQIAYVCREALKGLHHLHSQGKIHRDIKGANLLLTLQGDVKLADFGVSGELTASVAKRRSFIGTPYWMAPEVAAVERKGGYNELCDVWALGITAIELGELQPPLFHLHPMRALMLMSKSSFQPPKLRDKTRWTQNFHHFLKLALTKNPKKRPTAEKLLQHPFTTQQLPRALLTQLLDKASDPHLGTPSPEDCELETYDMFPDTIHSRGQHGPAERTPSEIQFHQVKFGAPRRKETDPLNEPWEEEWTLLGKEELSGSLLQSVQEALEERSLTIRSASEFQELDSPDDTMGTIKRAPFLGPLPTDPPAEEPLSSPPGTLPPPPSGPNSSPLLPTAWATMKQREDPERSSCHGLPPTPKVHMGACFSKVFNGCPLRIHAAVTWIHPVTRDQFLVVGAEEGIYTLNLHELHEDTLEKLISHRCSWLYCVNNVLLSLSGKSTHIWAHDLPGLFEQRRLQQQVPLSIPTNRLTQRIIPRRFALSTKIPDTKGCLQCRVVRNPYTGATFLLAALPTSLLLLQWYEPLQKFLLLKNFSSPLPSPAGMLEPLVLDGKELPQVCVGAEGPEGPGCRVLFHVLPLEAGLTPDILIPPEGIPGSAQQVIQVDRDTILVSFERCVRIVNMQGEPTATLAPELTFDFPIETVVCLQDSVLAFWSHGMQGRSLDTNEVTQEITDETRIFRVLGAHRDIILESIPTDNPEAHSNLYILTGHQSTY

[31] = Plasma clearance in Sprague-Dawley rat at 1 mg/kg, iv; format: ADME, organism-based; parameters: dose 1 mg/kg, route intravenous; how it was run: as §6

- Tmax [1]: 78 min
- AUC [2]: 21400 ng·h/mL
- IC50 [3]: 29 nM
- concentration at 6 h [4]: 3840 ng/mL
- Cmax [5]: 349 ng/mL
- inhibition [6]: > 90%
- Tmax [7]: 15 min
- Cmax [8]: 880 ng/mL
- AUC(0-t) at 12 h [10]: 38200 ng·h/mL
- AUC(0-t) at 12 h [11]: 2570 ng·h/mL
- half-life [12]: 372 min
- IC50 [13]: 99 nM
- Tmax [14]: 48 min
- inhibition [15]: > 90%
- AUC [16]: 2990 ng·h/mL
- inhibition [18]: > 90%
- concentration at 6 h [19]: 2870 ng/g
- AUC [20]: 4830 ng·h/mL
- half-life [21]: 54 min
- Vd [22]: 2.9 L/kg
- Cmax [23]: 3050 ng/mL
- Cmax [24]: 170 ng/mL
- clearance [25]: 29 mL/min/kg
- Cmax [26]: 427 ng/mL
- inhibition [27]: > 90%
- inhibition [28]: > 90%
- clearance [29]: 40 mL/min/kg
- inhibition [30]: > 90%
- clearance [31]: 17 mL/min/kg
Structure (SMILES): COc1c(Nc2ncc(Cl)c(N[C@H]3[C@@H](C(N)=O)[C@@H]4C=C[C@H]3C4)n2)ccc2c1CC[C@@H](N1CCOCC1)CC2
- Activity [9]: Active
- Activity [17]: Dose-dependent effect
